CaV13 ICDI inh = Disruptors of the CACNA1D IQ motif to Ca2+-dependent inactivation inhibitor domain association, primary screening, Förster resonance energy transfer in intact living …. HEK cells, CFP/YFP FRET ICDI-IQ, plate reader, 10 min; percent FRET-ratio fall versus neutral wells. inhibition, % at 12.3 µM. actives 0.098% (n = 340,000);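 active = mean replicate inhibition of at least 30% and at least 1% of replicates passing that level; inconclusive = only one of the two criteria is met; inactive = neither criterion is met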;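 note: 0% = median of the neutral control wells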
LANA-H2A inh = blocks KSHV LANA binding to histone H2A/H2B; inhibition, % (concentration not given with the values); cell-free LANA-H2A/H2B peptide, fluorescence polarization; Q9QR71; actives 0.6% (n = 320,000); in the data active = inhibition mostly above about 10%, no sharp cut-off; inactive = mostly below about 6.7%
Target sequence (Q9QR71 whole entry, looked up): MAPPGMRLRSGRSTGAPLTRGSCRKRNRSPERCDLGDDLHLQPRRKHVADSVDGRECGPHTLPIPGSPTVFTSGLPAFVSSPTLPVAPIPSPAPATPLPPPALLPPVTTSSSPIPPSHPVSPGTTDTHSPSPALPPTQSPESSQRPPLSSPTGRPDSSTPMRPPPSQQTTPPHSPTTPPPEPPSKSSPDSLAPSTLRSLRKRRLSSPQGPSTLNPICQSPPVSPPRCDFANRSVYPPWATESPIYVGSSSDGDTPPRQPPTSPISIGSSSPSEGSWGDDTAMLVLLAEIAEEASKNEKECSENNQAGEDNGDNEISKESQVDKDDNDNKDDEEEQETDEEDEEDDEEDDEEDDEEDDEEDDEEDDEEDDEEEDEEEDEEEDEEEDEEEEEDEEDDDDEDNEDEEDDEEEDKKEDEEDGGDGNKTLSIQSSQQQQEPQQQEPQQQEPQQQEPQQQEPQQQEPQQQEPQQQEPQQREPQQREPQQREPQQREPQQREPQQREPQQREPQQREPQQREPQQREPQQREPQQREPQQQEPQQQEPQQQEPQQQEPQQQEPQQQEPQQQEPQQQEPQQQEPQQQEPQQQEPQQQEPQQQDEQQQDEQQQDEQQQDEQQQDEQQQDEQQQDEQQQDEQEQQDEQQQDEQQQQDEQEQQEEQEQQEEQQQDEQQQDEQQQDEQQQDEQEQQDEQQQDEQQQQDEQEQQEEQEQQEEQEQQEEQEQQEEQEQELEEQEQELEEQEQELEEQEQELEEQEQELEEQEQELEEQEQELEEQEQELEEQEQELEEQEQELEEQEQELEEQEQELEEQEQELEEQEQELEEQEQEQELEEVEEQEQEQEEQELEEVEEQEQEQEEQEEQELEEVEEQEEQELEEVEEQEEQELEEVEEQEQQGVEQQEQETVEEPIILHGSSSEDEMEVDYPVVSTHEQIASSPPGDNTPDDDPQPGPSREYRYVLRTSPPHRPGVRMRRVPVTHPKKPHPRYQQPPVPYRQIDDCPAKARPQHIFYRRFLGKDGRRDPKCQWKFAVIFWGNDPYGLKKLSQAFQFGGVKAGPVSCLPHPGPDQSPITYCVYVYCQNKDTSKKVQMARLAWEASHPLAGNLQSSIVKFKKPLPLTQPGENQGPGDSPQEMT
Runt-SMMHC FRET = inhibitors of human RUNX1 Runt domain binding to CBFb-SMMHC. Q01196+Q13951. Cerulean-Runt/Venus-CBFb-SMMHC FRET ratio 530/480, 1 h. inhibition, % at 20 µM. actives 0.74% (n = 220,000);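 active = mean inhibition across duplicate retests at 20 µM reaching about 50%, limit read from the data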;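 note: 0% = DMSO wells and 100% = wells with excess untagged CBFb-SMMHC; inhibitors lower the FRET ratio by blocking Runt binding to CBFb-SMMHC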
RanGTP-Impb inh = inhibitors of RanGTP-importin-beta interaction, primary screen, biochemical, FRET, CFP-Ran, YFP-importin-beta, homogeneous. cell-free CFP-Ran/YFP-importin-beta FRET ratio. inhibition, % (test concentration not listed). actives 1.1% (n = 300,000). AID 2216;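 active = more than half of the replicate wells show a fall in the fluorescence ratio signal beyond about 16%, limit read from the data, passing the limit was not always enough; inconclusive = exactly half of the replicate wells pass the set limit; inactive = fewer than half of replicates pass the limit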;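 note: 0% = DMSO wells and 100% = Ran loaded with GDP instead of GTP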
HDAC3 inh = human HDAC3 inhibition; recombinant HDAC3, fluorogenic peptide/trypsin coupled, fluorescence; inhibition, % at 8.3 µM; actives 0.15% (n = 320,000); in the data active = inhibition above about 26%, passing the limit was not always enough; inconclusive = no clear call, values can overlap the other calls
Runt-CBFb FRET = inhibitors of human RUNX1 Runt domain binding to CBFb; actives 0.46% (n = 220,000); AID 1496; Cerulean-Runt/Venus-CBFb FRET ratio 530/480, 1 h; inhibition, % at 20 µM; Q01196+Q13951;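 active = inhibition over about 50% at 20 µM in the single-dose screen, limit read from the data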;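 note: 0% = DMSO wells and 100% = excess unlabeled CBFb competitor control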
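System: Cerulean-labeled Runt domain protein | Quantity: 100 nM of each labeled protein | Schedule: 1 h compound exposure, room temperature | Detection: Fluorescence energy transfer, 422 nm excitation, 530/480 nm emission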
Starred values were filed as active, the others as inactive; ? = inconclusive; . = no result shown; + = active, no number. Shown are actives, neighbours in structure and some others; about 1.9% of the full set was active somewhere.

SMILES	CaV13 ICDI inh	LANA-H2A inh	Runt-SMMHC FRET	RanGTP-Impb inh	HDAC3 inh	Runt-CBFb FRET
CN1CCN(CC(=O)Nc2ccc([N+](=O)[O-])cc2Br)CC1	-18	-1	2	9	9	0
COc1ccc(CCNC2CC(C)N(C)CC2C)cc1OC (stereo not given)	-3	-2	27	27*	-1	20
O=C(c1ccccc1)[C@@H]1[C@@H](C(=O)c2ccc(F)cc2)[C@@]2(C(=O)Nc3ccccc32)[C@H]2c3ccccc3C=CN12	-5	13	-1	21*	3	0
CC1(C(=O)NCc2ccccc2)CCC(=O)N1CCc1c[nH]c2ccccc12 (stereo not given)	-11	.	.	.	.	.
CCCn1c2ccccc2c2cnn(CC(=O)NCCN(C)C)c(=O)c21	-2	2	.	20*	-7	.
COc1ccccc1NC(=O)CSc1nnc(-c2ccc(NC(C)=O)cc2)n1C	-8	0	-4	5	11	-3
Cc1ccc(C)n1-c1nnc(N2CCC(C(=O)N3CCN(C)CC3)CC2)s1	-2	-7	.	7	-1	.
CCc1nnc(NC(=O)c2ccc(S(=O)(=O)N(CCOC)CCOC)cc2)o1	-4	-1	-1	0	-3	-1
CCNc1nc(NCC)nc(N/N=C/c2ccc(N(C)C)cc2)n1	-7	65*	3	-2	-4	0
COc1ccc([C@@H]2[C@H]3CN(C(C)=O)CC=C3C(C#N)=C(N)C2(C#N)C#N)c2ccccc12	-7	.	11	4	.	4
CC(CCc1ccccc1)NC(=O)CNC(=O)COc1ccccc1 (stereo not given)	0	0	1	4	-4	-2
CCOc1cc(/C=C2\CCCc3c2nc2ccccc2c3C(=O)O)ccc1OC	5	85*	.	47*	4	.
C=CCNc1nc(Nc2ccccc2F)nc(OCC)n1	-5	16*	2	?	-7	6
CC(C)(NS(=O)(=O)OCC(Cl)(Cl)Cl)c1ccccc1	-4	43*	.	3	-5	.
C[C@H](CO)N1C[C@H](C)[C@@H](CN(C)Cc2ccccc2)Oc2ccc(NC(=O)CCCCCC(=O)Nc3ccccc3N)cc2C1=O	-8	-4	.	.	75*	.
O=C(Nc1ccccc1F)c1ccc(CN2CCc3ccccc3C2)cc1	-1	0	.	?	0	.
O=S(=O)(NC1CC1)c1ccc(S(=O)(=O)N2CCC3(CC2)OCCO3)cc1	-1	19*	2	?	4	-2
COC(=O)C(/C=N/OCc1ccc([N+](=O)[O-])cc1)NC(=O)c1cccc(Cl)c1 (stereo not given)	.	2	1	7	44*	0
Cc1ccc(S(=O)(=O)c2cc3c(=O)n4ccccc4nc3n(CCc3ccccc3)c2=N)cc1	-3	1	.	64*	-2	.
COCCCn1c(SCC(=O)Nc2ccc(NC(=O)c3ccco3)c(OC)c2)nc2ccccc2c1=O	.	28*	-6	2	3	-2
CCOC(=O)CSc1nc(-c2ccccc2)cc(C(F)(F)F)n1	-1	-5	-1	0	12	-4
O=C(NCCO)c1ccc2nc(-c3ccco3)c(-c3ccco3)nc2c1	-8	-2	-18	3	0	6
C[C@H](CO)N1C[C@H](C)[C@@H](CN(C)C(=O)Nc2ccc(C(F)(F)F)cc2)Oc2ccc(NC(=O)C3CCCCC3)cc2C1=O	-9	.	.	.	7	.
O=C1Nc2ccccc2C1=Nc1ccc(Br)cc1	-6	-4	.	4	-14	.
CCOC(=O)C1=C(C)NC2=C(C(=O)C(C(=O)OCC)C(c3ccco3)C2)C1c1ccccn1 (stereo not given)	-3	2	38	32*	2	21
Cc1ccc(N2C(=O)[C@@H]3C(C(=O)CN4C(=O)c5ccccc5C4=O)=NN[C@@H]3C2=O)c(C)c1	-5	24*	-2	-2	-2	0
CCC(C(=O)NC1CC(C)(C)NC(C)(C)C1)c1ccccc1 (stereo not given)	-4	14*	.	4	2	.
